Assay outcomes (PubChem)
TAAR1 antagonist: human TAAR1 antagonists, primary screen, Fluo-8 calcium fluorescence, CHO RD-HGA16 cells; inhibition, % at 3 µM; Trace amine-associated receptor 1 (Homo sapiens), Q96RJ0; antagonist; actives 1.5% (n = 360,000); AID 624466, 2012;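 active = inhibition above a per-plate cutoff, the mean inhibition of test compounds on that plate plus 3 SD, cut at about 49% in these data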
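test system = CHO RD-HGA16 cells bearing hTAAR1 | replication = singlicate | controls = DMSO-only wells and EC80 β-PEA-stimulated wells | reagent = EC80 β-phenethylamine stimulus | read-out basis = percent inhibition of PEA-evoked calcium signal, max/basal emission ratio | schedule = seeding 17-24 h prior, 75-min 37 °C, 30-min RT dye loading | signal = kinetic Fluo-8 calcium fluorescence measurement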
OXTR ag: human OXTR agonists, primary screen, fluorescence, CHO-OTR cells, Fluo-8 calcium; Oxytocin receptor (Homo sapiens), P30559; Fluo-8 calcium fluorescence; normalized: DMSO 0%, oxytocin 100%; activation, % at 3 µM; actives 0.32% (n = 320,000);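 active = activation above the mean of all tested compounds plus 3 SD, cutoff set per screening run, cut at about 20% in these data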;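 also: peak over basal fluorescence ratio from a 100 s FLIPR kinetic read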
Target sequence (P30559 whole entry, looked up): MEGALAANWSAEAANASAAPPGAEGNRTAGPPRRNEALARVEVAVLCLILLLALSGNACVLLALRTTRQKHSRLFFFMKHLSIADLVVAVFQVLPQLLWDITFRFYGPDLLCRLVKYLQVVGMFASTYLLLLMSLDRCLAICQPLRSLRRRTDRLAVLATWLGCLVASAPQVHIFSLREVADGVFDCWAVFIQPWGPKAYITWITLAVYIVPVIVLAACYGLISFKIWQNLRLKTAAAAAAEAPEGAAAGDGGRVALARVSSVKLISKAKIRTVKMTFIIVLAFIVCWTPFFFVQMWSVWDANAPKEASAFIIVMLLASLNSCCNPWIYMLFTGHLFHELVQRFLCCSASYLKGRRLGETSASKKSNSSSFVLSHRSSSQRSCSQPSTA
OXTR potentiate: human OXTR potentiators, primary screen, fluorescence, CHO-OTR cells, Fluo-8 calcium; Oxytocin receptor (Homo sapiens), P30559; Fluo-8 calcium fluorescence, potentiator mode; 0% = oxytocin EC15, 100% = EC100; activation, % at 3 µM; actives 0.061% (n = 320,000); AID 2445, 2010;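 active = activation above that plate's cutoff, the mean activation of tested compounds plus 3 SD, cut at about 6.6% in these data, passing the limit was not always enough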
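test system = CHO-OTR cells, human receptor | compound = single-point 3.0 µM | schedule = 6 min compound pre-incubation at room temperature, 100 s kinetic read | signal = Fluo-8 no-wash calcium dye fluorescence, excitation 470-495 nm, emission 515-575 nm | repeats = single well per compound, singlicate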
V1aR counter: agonists of human V1a receptor, primary screen, counter-screen for OXTR agonist project, fluorescence, CHO-V1R cells; AID 2797, 2010; actives 0.25% (n = 320,000); activation, % at 3 µM; Fluo-8 calcium fluorescence, agonist mode; 0% DMSO, 100% 3 nM vasopressin;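 active = activation above the mean activation of all tested compounds plus 3 SD, per screening run, cut at about 20% in these data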;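 also: signal is peak over basal fluorescence ratio across a 100 second FLIPR read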
Target sequence (P37288 whole entry, looked up): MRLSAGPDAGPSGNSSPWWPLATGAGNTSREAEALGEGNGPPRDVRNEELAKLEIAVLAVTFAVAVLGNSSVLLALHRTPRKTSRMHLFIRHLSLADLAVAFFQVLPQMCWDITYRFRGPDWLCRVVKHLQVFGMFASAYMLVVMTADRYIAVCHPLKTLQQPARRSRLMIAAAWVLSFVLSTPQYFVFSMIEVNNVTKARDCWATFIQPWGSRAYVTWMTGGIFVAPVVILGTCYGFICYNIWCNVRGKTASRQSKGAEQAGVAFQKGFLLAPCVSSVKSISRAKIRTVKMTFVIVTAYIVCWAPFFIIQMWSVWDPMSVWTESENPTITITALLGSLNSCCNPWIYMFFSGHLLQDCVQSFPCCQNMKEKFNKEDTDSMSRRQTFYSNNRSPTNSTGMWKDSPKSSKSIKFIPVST
TAAR1 ag: human TAAR1 agonists, primary screen, Fluo-8 calcium fluorescence, CHO RD-HGA16 cells; Trace amine-associated receptor 1 (Homo sapiens), Q96RJ0; vehicle wells 0%, saturating PEA agonist 100%; activation, % at 3 µM; actives 0.99% (n = 360,000); AID 624467, 2012;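 active = activation above the mean activation of all test compounds in the run plus 3 SD, cut at about 38% in these data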
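Assay system: CHO-derived RD-HGA16 cells with stable Gα16 and human TAAR1; timing: 17-24 h seeding, 75 min 37 °C dye, 30 min RT; read-out: % activation from peak over basal fluorescence ratio, DMSO-to-PEA scaled; measured by: kinetic Fluo-8 calcium fluorescence; benchmarks: low control DMSO, high control PEA (EC100); doses: 3 µM single concentration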
TAAR1 ag confirm: human TAAR1 agonists, retest of hits, confirmation, Fluo-8 calcium fluorescence, CHO RD-HGA16 cells; shares compounds with TAAR1 ag; scaled: DMSO 0%, maximal phenethylamine 100%; activation, % at 3 µM; actives 82% (n = 2,400); AID 651783, 2012;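 active = activation above a cutoff set at the run's mean compound activation plus 3 SD, cut at about 39% in these data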
Ga16 ag counter: nonselective calcium mobilization agonists, CHO-Ga16 cells, counter-screen for hTAAR1 agonist project, cell-based, fluorescence, CHO-Ga16 parental line; shares compounds with TAAR1 ag; Fluo-8 calcium fluorescence; normalized to maximal ATP response, DMSO zero; activation, % at 3 µM; actives 50% (n = 2,400); AID 651787, 2012;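 active = activation above the run cutoff, the mean activation over all tested wells plus 3 SD, cut at about 12% in these data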
TAAR1 desensitize: TAAR1 desensitization by agonist hits, confirmation, counter-screen for TAAR1 agonist project, cell-based, fluorescence, tachyphylaxis; shares compounds with TAAR1 ag; CHO RD-HGA16 hTAAR1, Fluo-8 calcium, beta-PEA response inhibition; inhibition, % at 3 µM; actives 46% (n = 2,400); AID 651951, 2012;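 active = inhibition above the run cutoff, the mean inhibition of all test compounds plus 3 SD, cut at about 49% in these data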;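 also: beta-PEA stimulus applied at its EC80; loss of beta-PEA calcium signal after compound pretreatment read as receptor desensitization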
Ga16 antag count: inhibition of ATP-evoked calcium response in CHO-Ga16 cells, counter-screen for TAAR1 agonist project, cell-based, fluorescence; inhibition, % at 3 µM; actives 39% (n = 2,400); CHO-Ga16 ATP-induced calcium, Fluo-8 fluorescence; shares compounds with TAAR1 ag;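 active = inhibition above the plate's mean compound inhibition plus 3 SD, computed per plate, cut at about 22% in these data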
Large screens that a line does not name were inactive (follow-up assays come after a bar, where shown). Hits are enriched below; roughly 2.3% of the tested compounds scored in any of these assays.

CC(C)Cc1ccc([C@H](C)C(=O)O)cc1	none
Cc1cc2c(cc(C(=O)OCC(=O)NC3CCCCC3)n2C)o1	TAAR1 antagonist 52, TAAR1 ag 67 (no result: OXTR ag, OXTR potentiate, V1aR counter) | TAAR1 ag confirm inactive | Ga16 ag counter 34 | TAAR1 desensitize 52 | Ga16 antag count 42
CCC(=O)NC(=S)NNC(=O)c1ccc(OC)cc1	none
O=C(Nc1nnc(-c2cccs2)o1)c1cccc(C(F)(F)F)c1	TAAR1 ag 90 | TAAR1 ag confirm 45 | Ga16 ag counter 51 | TAAR1 desensitize inactive | Ga16 antag count 25
Cc1cc(S(=O)(=O)Nc2cccc(Cl)c2)c(C)s1	TAAR1 ag 40 | TAAR1 ag confirm 60 | Ga16 ag counter inactive | TAAR1 desensitize inactive | Ga16 antag count inactive
CCN(CC)c1ccc(C=C2SC(=S)NC2=O)cc1	TAAR1 antagonist 105, TAAR1 ag 120 (no result: OXTR ag, OXTR potentiate, V1aR counter) | TAAR1 ag confirm 97 | Ga16 ag counter 104 | TAAR1 desensitize 101 | Ga16 antag count 98
COc1ccc(NC(=O)c2cn(-c3ccccc3)nc2-c2ccncc2)cc1	none
O=c1[nH]cncc1OCc1ccccc1	none (no result: OXTR ag, OXTR potentiate, V1aR counter)
CCc1ccc(N2CN(CCc3ccccc3)CNC2=S)cc1	TAAR1 antagonist 59, TAAR1 ag 95 | TAAR1 ag confirm 83 | Ga16 ag counter inactive | TAAR1 desensitize 68 | Ga16 antag count inactive
COc1ccc2cc(-c3cc(C(=O)O)c4ccccc4n3)ccc2c1	none
O=C(NCCc1cccs1)c1ccc(CS(=O)Cc2cccc(Cl)c2)o1 (stereo not given)	TAAR1 ag 63 (no result: OXTR ag, OXTR potentiate, V1aR counter) | TAAR1 ag confirm 57 | Ga16 ag counter inactive | TAAR1 desensitize inactive | Ga16 antag count inactive
Cc1[nH]c2ccccc2c1C(=O)CN1CCC2(CC1)OCCO2	none
CC1(C)CC(=O)C(C=NCCc2ccc(O)cc2)=C(O)C1	TAAR1 ag 66 | TAAR1 ag confirm 106 | Ga16 ag counter inactive | TAAR1 desensitize 79 | Ga16 antag count inactive
CC(C)c1ccc(N2C(=O)/C(=C/N(C)C)SC2=S)cc1	TAAR1 antagonist 49, OXTR ag 38, V1aR counter 25, TAAR1 ag 59 | TAAR1 ag confirm 58 | Ga16 ag counter 56 | TAAR1 desensitize 51 | Ga16 antag count 65
CCCCc1ccc(NC(=O)NCc2ccccn2)cc1	none
Cc1ccc(-c2nnn(CC(=O)NCCc3ccc4c(c3)OCO4)n2)cc1	TAAR1 antagonist 67, TAAR1 ag 78 | TAAR1 ag confirm 47 | Ga16 ag counter inactive | TAAR1 desensitize inactive | Ga16 antag count inactive
COc1ccc(N2CC(C(=O)N[C@@H](C)C(=O)NCCc3ccccc3)CC2=O)cc1 (stereo not given in full)	TAAR1 ag 62 | TAAR1 ag confirm 48 | Ga16 ag counter inactive | TAAR1 desensitize inactive | Ga16 antag count inactive
Cc1ccc(C(=O)Nc2cc(Cl)ccc2OC(=O)c2ccc(C)cc2)cc1	none
COc1cccc(C(=O)N2CCN(C(=O)C3CC3)CC2)c1	none (no result: OXTR ag, OXTR potentiate, V1aR counter)
COc1cc2c(cc1OC)-c1nnnn1C(C)(C)C2	none
CCOc1ccc(Br)cc1CC(=O)O	none
O=C(NCCc1c[nH]c2ccccc12)c1ccc(F)cc1F	none
O=C(CCN1CCc2ccccc2CC1)c1ccc2c(c1)OCCO2	TAAR1 antagonist 84.8, TAAR1 ag 92.2 | TAAR1 ag confirm 115.3 | Ga16 ag counter inactive | TAAR1 desensitize 97.4 | Ga16 antag count inactive
O=c1[nH]c(=O)c2nc3c4ccccc4c4ccccc4c3nc2[nH]1	none
COc1ccc2c(c1)c(C(=O)N/N=C/c1cn(C)c3ccccc13)c(C)n2C	none
C=CCNC(=O)c1cccc2c1C(=O)c1ccc(N3CCCC3)cc1S2(=O)=O	none
O=C1CCCc2c1cnc1ncnn21	none
C=CCn1c(=O)[nH]c2nc3cc(N=CN(C)C)c(C)cc3nc2c1=O	TAAR1 ag 90 | TAAR1 ag confirm inactive | Ga16 ag counter 45 | TAAR1 desensitize inactive | Ga16 antag count 23
CCN(CC(=O)NCc1ccc(F)cc1)C(=O)C1CC1C (stereo not given)	none
Cc1cc(Br)ccc1NC(=O)CCS(=O)(=O)c1cccc2nonc12	none
CS(=O)(=O)N(Cc1ccccc1)c1ccc(C(=O)N2CCc3ccccc3C2)cc1	TAAR1 antagonist 91, TAAR1 ag 93 | TAAR1 ag confirm 101 | Ga16 ag counter inactive | TAAR1 desensitize 97 | Ga16 antag count 25
CC(=O)n1cc([C@@H]2C=C(C(=O)N3CCN(C)CC3)O[C@H](OCc3ccc(CO)cc3)C2)c2ccccc21	none
CN(C)c1ccc(S(=O)(=O)NCC(=O)NCc2ccccc2)cc1[N+](=O)[O-]	TAAR1 ag 79 | TAAR1 ag confirm inactive | Ga16 ag counter inactive | TAAR1 desensitize inactive | Ga16 antag count inactive
CC(Oc1ccc(Cl)cc1)C(=O)Nc1cccc(S(=O)(=O)N2CCCC2)c1 (stereo not given)	none (no result: OXTR ag, OXTR potentiate, V1aR counter)
COc1ccc(OC)c(C2C/C(=N/O)C(C)C(c3cc(OC)ccc3OC)N2)c1 (stereo not given)	none (no result: OXTR ag, OXTR potentiate, V1aR counter)
CCN1C(=O)/C(=C/c2ccc(OCc3ccc(C(=O)O)cc3)c(Cl)c2)NC1=S	TAAR1 antagonist 96, TAAR1 ag 100 | TAAR1 ag confirm inactive | Ga16 ag counter 36 | TAAR1 desensitize 76 | Ga16 antag count 68
c1ccc(CCn2nnnc2C(c2cccs2)N2CCN(Cc3ccc4c(c3)OCO4)CC2)cc1 (stereo not given)	TAAR1 antagonist 73, TAAR1 ag 85 | TAAR1 ag confirm 95 | Ga16 ag counter inactive | TAAR1 desensitize 89 | Ga16 antag count inactive
Cc1cc(NS(=O)(=O)c2ccc(NC(=S)NC(=O)c3ccccc3)cc2)no1	none
